B2AR ag – agonists of human beta-2 adrenergic receptor inducing internalization; Am2.2-beta2AR cells, FAP receptor internalization, flow cytometry; response, % (concentration not given with the values); hit rate 0.43% among 340,000;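 active means response above a set limit, near 3 SD of response in nonfluorescent compounds, cut at about 42% in these data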
ABHD5 PLIN5 PPI – inhibitors of human ABHD5-perilipin-5 interaction; Split G. princeps luciferase complementation, luminescence, 4 h; hit rate 0.78% among 360,000; Q00G26+Q8WTS1; inhibition, % at 4 µM;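 active means inhibition above the mean inhibition across every tested compound plus 3 SD, cut at about 22% in these data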
Dynein cargo inh – dynein cargo transport inhibition; 3617.4 mouse cells, GR-EGFP nuclear translocation imaging; test concentration mostly 20 µM; stimulated with dexamethasone, 1 µM; hits give low values; z-score, hits read low; hit rate 0.47% among 220,000; AID 1381;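 active means plate z-score of nuclear minus cytoplasmic receptor signal below a set negative limit, without overly bright fluorescence or cell loss, cut at about -3.5 in these data, passing the limit was not always enough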;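 further: z-score of nuclear minus cytoplasmic ring GR-EGFP intensity difference per well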
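medium = tetracycline-free induction medium containing charcoal-stripped FBS | probe or stimulus = dexamethasone, 1.0 µM final | timing = 48 h induction, then 1 h compound, then 30 min agonist, 37 °C | detection = automated 10x imaging of fixed Hoechst-stained cells | read-out basis = nuclear versus cytoplasmic GR-EGFP signal, averaged per well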
TLR9-MyD88 inh – inhibitors of human TLR9-MyD88 binding; CHO BLA complementation TLR9-MyD88, CCF4 FRET ratio; hit rate 0.21% among 340,000; inhibition, % at 4.98 µM; AID 504734;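 active means inhibition above the mean over all tested compounds plus 3 SD, cut at about 21% in these data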
TLR4-MyD88 BLA – TLR4-MyD88 interaction inhibition in cells. inhibition, % at 8.4 µM. O00206+Q99836. hit rate 0.18% among 200,000. HeLa CL3-4 TLR4/MyD88 BLA complementation, FRET ratio; in the data active means inhibition above about 25%
NOD2 RIPK2 PPI – NOD2-RIPK2 protein interaction inhibition; O43353; CHO BLA complementation NOD2-RIPK2, CCF4 ratio; inhibition, % at 4.98 µM; hit rate 0.38% among 360,000; AID 624267; in the data active means inhibition above about 21%
Target sequence (O43353 whole entry, looked up): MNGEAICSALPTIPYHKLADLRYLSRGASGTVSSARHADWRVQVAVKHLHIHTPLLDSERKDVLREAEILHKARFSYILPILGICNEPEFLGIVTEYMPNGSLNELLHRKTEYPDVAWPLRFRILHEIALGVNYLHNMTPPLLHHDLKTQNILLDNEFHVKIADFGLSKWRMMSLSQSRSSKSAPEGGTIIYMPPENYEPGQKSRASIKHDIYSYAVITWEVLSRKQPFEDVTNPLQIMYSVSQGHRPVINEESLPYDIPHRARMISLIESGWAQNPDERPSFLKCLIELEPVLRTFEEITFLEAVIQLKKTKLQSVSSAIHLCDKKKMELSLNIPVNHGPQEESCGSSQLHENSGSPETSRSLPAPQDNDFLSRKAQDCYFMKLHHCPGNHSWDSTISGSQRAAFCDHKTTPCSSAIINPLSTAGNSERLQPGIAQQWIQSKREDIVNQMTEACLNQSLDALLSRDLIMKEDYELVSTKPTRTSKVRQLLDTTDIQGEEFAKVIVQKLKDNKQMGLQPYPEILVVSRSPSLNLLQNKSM
Dynein inh conf – dynein cargo transport inhibition, confirmation; shares compounds with Dynein cargo inh; 3617.4 GR-EGFP nuclear translocation imaging, dexamethasone-induced; calls only at 20 µM; hit rate 69% among 1,000;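 active means inhibition of receptor movement into the nucleus at or above a set limit in both runs, with normal cell brightness and cell count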;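 further: dexamethasone at 1 µM final in well for 30 min; nuclear minus cytoplasmic GR-EGFP mean intensity difference in channel 2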
Beta2AR ag CP1 – activates human beta-2 adrenergic receptor; shares compounds with B2AR ag; Am2.2-beta2AR cells, FAP surface receptor, flow cytometry; hits give low values; percent response (surface receptor), % at 10 µM; hit rate 25% among 1,100;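 active means surface receptor percent response at or below 58%, roughly 3 SD from nonfluorescent compounds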
FAP fluor counter – flagged in Am2.2 fluorescence counterscreen for beta-2AR agonists | shares compounds with B2AR ag | Am2.2 cells, FAP fluorogen flow cytometry; hits give low values | calls only at 10 µM | 1,100 tested, under 10 active;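 active means percent response below a set limit in fluorescence channel 1 and below 50% in channel 8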
TLR9-MyD88 conf – TLR9-MyD88 interaction inhibition, confirmation; hit rate 51% among 680; inhibition, % at 4.98 µM; shares compounds with TLR9-MyD88 inh; AID 540250; CHO TLR9/MyD88 BLA complementation, CCF4 FRET ratio;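 active means mean inhibition across three repeats above about 21% taken from the earlier screen, limit read from the data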;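 further: blue over green emission ratio reports constitutive TLR9 MyD88 association via BLA complementation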
BLA counter-1 – counter-screen for TLR9-MyD88 inhibitors: non-selective beta-lactamase inhibitors; shares compounds with TLR9-MyD88 inh; CHO-BLA cells, CCF4 FRET ratio, BLA reporter; inhibition, % at 4.98 µM; hit rate 7% among 680; AID 540251;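 active means mean inhibition above a 50% cutoff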;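 further: counterscreen of TLR9-MyD88 hits on CMV-driven BLA in CHO-K1 cells; higher means less blue over green ratio so more BLA blockade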
TLR9 CHO tox – counter-screen for TLR9-MyD88 inhibitors: cytotoxicity in CHO cells. shares compounds with TLR9-MyD88 inh. hit rate 39% among 680. luminescence. inhibition, % at 4.98 µM; in the data active means inhibition above about 11%
NOD2 RIPK2 conf – confirmation of human NOD2-RIPK2 interaction inhibitors. shares compounds with NOD2 RIPK2 PPI. CHO cells, NOD2-RIPK2 BLA complementation, CCF4 FRET. inhibition, % at 4.98 µM. hit rate 70% among 1,200. AID 624370;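 active means mean inhibition across replicates above a set limit taken from the earlier primary screen, cut at about 21% in these data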
BLA counter-2 – NOD2-RIPK2 counterscreen BLA reporter activity | shares compounds with NOD2 RIPK2 PPI | CHO BLA reporter, CCF4 FRET ratio | inhibition, % at 4.98 µM | hit rate 57% among 1,200;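 active means mean inhibition above the low-control mean inhibition plus three low-control SD, cut at about 11% in these data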
Of the large screens only hits and unclear results are named; the others gave an inactive call (follow-up assays come after a bar, where shown). This is a sample that favours compounds with a hit; in the whole collection about 1.6% have one here.

COc1ccc(-c2cc(CNc3nc4cc(-c5ccccc5C)sc4c(=O)n3C)on2)cc1	none (no result: B2AR ag, Dynein cargo inh, TLR9-MyD88 inh, TLR4-MyD88 BLA)
CCC(=O)OCCNc1cc(Sc2nccn2C)c2nonc2c1[N+](=O)[O-]	B2AR ag 83, Dynein cargo inh -4.8, TLR9-MyD88 inh 24 | Dynein inh conf inconclusive | TLR9-MyD88 conf 69 | BLA counter-1 inactive | TLR9 CHO tox 101
O=C(NNC(=O)c1ccc(S(=O)(=O)N2CCCC2)cc1)c1ccc(Br)cc1	none (no result: Dynein cargo inh, TLR4-MyD88 BLA)
Cc1ccc(C(C[N+](=O)[O-])Sc2ccc(N)cc2)cc1 (configuration not stated)	B2AR ag 70, Dynein cargo inh -6.7 (no result: TLR4-MyD88 BLA) | Dynein inh conf active | Beta2AR ag CP1 inactive | FAP fluor counter inactive
COC(=O)[C@@]1(C(C)C)N=C(c2cc(OC)c(OC)c(OC)c2)[C@]2(O1)C(=O)N(C)c1ccc(Br)cc12	none (no result: B2AR ag, Dynein cargo inh, TLR9-MyD88 inh, TLR4-MyD88 BLA)
CCNC(=O)C1(C)CCN(Cc2ccc(OC(F)(F)F)cc2)C1 (configuration not stated)	none (no result: B2AR ag, Dynein cargo inh, TLR9-MyD88 inh, TLR4-MyD88 BLA)
C=CCn1c(CCNC(=O)c2cccs2)nnc1SCC(=O)c1ccc(Cl)cc1	B2AR ag 90 | Beta2AR ag CP1 31 | FAP fluor counter inactive
COc1cc(OC)cc(-c2noc([C@@H]3O[C@H](CO)[C@H](O)[C@H](O)[C@H]3O)n2)c1	none (no result: B2AR ag, Dynein cargo inh, TLR9-MyD88 inh, TLR4-MyD88 BLA)
CC1=C(C#N)C(c2cn(-c3ccccc3)nc2-c2cccs2)C(C#N)=C(C)N1	B2AR ag 108 | Beta2AR ag CP1 13 | FAP fluor counter inactive
Cc1cccc2cc3c(N)c(C(=O)N4CCc5ccccc54)sc3nc12	TLR9-MyD88 inh 22 | Dynein inh conf inactive | TLR9-MyD88 conf inactive | BLA counter-1 inactive | TLR9 CHO tox 18
COc1ccc(C(C)(C)C)cc1NC(=O)CCc1c(C)noc1C	none (no result: Dynein cargo inh, TLR4-MyD88 BLA)
COc1cc(C(C)=O)ccc1OCC(O)CNCC(O)c1ccccc1 (configuration not stated)	none (no result: Dynein cargo inh, TLR4-MyD88 BLA) | Beta2AR ag CP1 inactive | FAP fluor counter inactive
C[C@H](NCCc1ccc(O)cc1)[C@H](O)c1ccc(O)cc1	none (no result: Dynein cargo inh, TLR4-MyD88 BLA) | Beta2AR ag CP1 inactive | FAP fluor counter inactive
CCCN(CC(=O)Nc1ccccc1C)C(=O)c1ccc(S(=O)(=O)N2CCC(C)CC2)cc1	none (no result: Dynein cargo inh, TLR4-MyD88 BLA)
C=CCn1c(CCNC(=O)c2cccs2)nnc1SCC(=O)c1cccc([N+](=O)[O-])c1	B2AR ag 106 | Beta2AR ag CP1 9.3 | FAP fluor counter inactive
Clc1ncnc2scc(C3COc4ccccc4O3)c12 (configuration not stated)	Dynein cargo inh -4.2 | Dynein inh conf active
COc1cc(C(=O)N(C(C)C)C2CCCCC2)cc(OC)c1OC	none (no result: B2AR ag, Dynein cargo inh, TLR4-MyD88 BLA)
COc1ccc(-c2[nH]nc3nc(N4CCN(C(=O)c5ccoc5)CC4)cc(C(F)(F)F)c23)cc1	none (no result: B2AR ag, Dynein cargo inh, TLR4-MyD88 BLA)
O=C1C2C3C=CC(O3)C2C(=O)N1N=Cc1cccc2ccccc12 (configuration not stated)	none (no result: Dynein cargo inh, TLR4-MyD88 BLA)
CN1[C@@H](COCc2ccccc2)C=CS1(=O)=O	none (no result: B2AR ag, Dynein cargo inh, TLR9-MyD88 inh, TLR4-MyD88 BLA)
CCOc1ccccc1CN1CCN(Cc2c[nH]c3ccccc23)CC1CCO (configuration not stated)	none (no result: Dynein cargo inh, TLR4-MyD88 BLA)
CS(=O)(=O)c1ncc(Cl)c(C(=O)Nc2ccc3ccccc3c2)n1	B2AR ag 48, ABHD5 PLIN5 PPI 77, Dynein cargo inh -4.2, TLR9-MyD88 inh 45, NOD2 RIPK2 PPI 79 | Dynein inh conf active | TLR9-MyD88 conf 51 | BLA counter-1 inactive | TLR9 CHO tox 99 | NOD2 RIPK2 conf 72 | BLA counter-2 41
CCCCS(=O)(=O)/C=C\C=C/S(=O)(=O)CCCC	ABHD5 PLIN5 PPI 84, TLR9-MyD88 inh 34, NOD2 RIPK2 PPI 91 | Dynein inh conf active | TLR9-MyD88 conf 37 | BLA counter-1 inactive | TLR9 CHO tox 100
CNCc1ccccc1Sc1cc(O)ccc1O	B2AR ag 68, Dynein cargo inh -4 | Dynein inh conf active | Beta2AR ag CP1 inactive | FAP fluor counter inactive
COC(=O)c1cc([N+](=O)[O-])c(-n2cncn2)c([N+](=O)[O-])c1	B2AR ag 50, Dynein cargo inh -4.6 | Dynein inh conf active | Beta2AR ag CP1 34 | FAP fluor counter inactive
CCN(CC)c1ccc(/C=N/NC(=O)c2cccc(S(=O)(=O)Nc3ccccc3OC)c2)cc1	none
COCCOC(=O)C1=C(C)NC(=O)NC1c1cn(-c2ccccc2)nc1-c1cccs1 (configuration not stated)	none
CN=c1scc(-c2ccccc2F)n1/N=C/c1ccc[nH]1	none
CC(C)CN1C(=O)/C(=C/c2c(N3CCc4ccccc4C3)nc3ccccn3c2=O)SC1=S	none (no result: B2AR ag, ABHD5 PLIN5 PPI, TLR9-MyD88 inh, TLR4-MyD88 BLA, NOD2 RIPK2 PPI) | Dynein inh conf inactive
Cc1ccc(/C=C/C(=O)c2ccccc(=O)c2O)c(C)c1	none
Cc1ccc(C)c(Cn2c3ccccc3c3cnn(CC(=O)NCc4ccccn4)c(=O)c32)c1	none (no result: Dynein cargo inh, TLR4-MyD88 BLA)
CN(C)c1nc(SCCOC(=O)c2ccccc2)nc(N(C)C)n1	none
CSCCNC(=O)C1(C)CCN1C(=O)c1sccc1C (configuration not stated)	none (no result: B2AR ag, Dynein cargo inh, TLR9-MyD88 inh, TLR4-MyD88 BLA)
COc1ccc2c3c(cccc13)C(=O)N(O)C2=O	none
CC(c1ccccc1)N1CCN(C(=O)CCl)CC1 (configuration not stated)	Dynein cargo inh -4.9 | Dynein inh conf inactive
CCCC(=O)N1CCCC1(C)C(=O)Nc1ccc2c(c1)CCN2C(C)=O (configuration not stated)	none (no result: B2AR ag, Dynein cargo inh, TLR9-MyD88 inh, TLR4-MyD88 BLA)
CC1CCCC(CC(N)=O)CC1 (configuration not stated)	none (no result: Dynein cargo inh, TLR4-MyD88 BLA)
CCOC(=O)Cc1c(Cl)c2ccccc2[nH]c1=O	none
O=C(Nc1ccc2ccccc2c1)c1cnccn1	none

Assay outcomes: PubChem, several laboratories
